According to ChEMBL document CHEMBL1137054, “Synthesis of 5'-substituted fluoro-neplanocin A analogues: importance of a hydrogen bonding donor at 5'-position for the inhibitory activity of S-adenosylhomocysteine hydrolase” (Bioorg Med Chem Lett, 2004):

Experiments:
[1] = target: Adenosylhomocysteinase (Homo sapiens, UniProt P23526); assay: Inhibitory activity against enzyme S-adenosyl-homocysteine hydrolase of human placenta
[2] = system: A549; assay: Concentration required for 50% inhibition of A549 cell line (human lung carcinoma cells); format: functional, cell-based
Method in brief: (§1)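 Cytotoxicity in cultured human cancer cells (Col2 colon carcinoma; A549 lung carcinoma). Cells were exposed to serial dilutions of compound, and the value is the concentration giving 50% survival.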

[3] = system: Col2; assay: Concentration required for 50% inhibition of Col2 cell line (human colon carcinoma cells); format: functional, cell-based; method in brief: as §1

Adenosylhomocysteinase, sequence (P23526 whole entry): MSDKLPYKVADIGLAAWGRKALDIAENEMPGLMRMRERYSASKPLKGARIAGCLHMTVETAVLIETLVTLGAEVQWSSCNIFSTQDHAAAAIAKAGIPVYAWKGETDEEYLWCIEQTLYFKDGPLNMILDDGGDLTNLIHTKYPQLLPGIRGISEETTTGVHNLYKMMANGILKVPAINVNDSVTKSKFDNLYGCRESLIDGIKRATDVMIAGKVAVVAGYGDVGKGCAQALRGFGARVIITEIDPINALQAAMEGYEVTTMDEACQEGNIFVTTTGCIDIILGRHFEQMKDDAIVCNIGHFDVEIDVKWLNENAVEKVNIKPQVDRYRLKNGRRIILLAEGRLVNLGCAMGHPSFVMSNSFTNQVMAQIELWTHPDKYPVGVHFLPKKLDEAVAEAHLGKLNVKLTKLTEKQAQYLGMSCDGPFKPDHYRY

IC50 [1]	IC50 [2]	IC50 [3]	Structure (SMILES)
> 100 µM	53 µM	35.9 µM	[N-]=[N+]=NCC1=C(F)[C@@H](n2cnc3c(N)ncnc32)[C@H](O)[C@@H]1O
12.7 µM	42.8 µM	39.2 µM	NCC1=C(F)[C@@H](n2cnc3c(N)ncnc32)[C@H](O)[C@@H]1O
> 100 µM	> 100 µM	> 100 µM	Nc1ncnc2c1ncn2[C@@H]1C(F)=C(CF)[C@@H](O)[C@H]1O
97.3 µM	> 100 µM	> 100 µM	Nc1ncnc2c1ncn2[C@@H]1C(F)=C(CS)[C@@H](O)[C@H]1O
0.48 µM	4.6 µM	1.4 µM	Nc1ncnc2c1ncn2[C@@H]1C(F)=C(CO)[C@@H](O)[C@H]1O [FLUORO-NEPLANOCIN A]
